# Experimental data from ChEMBL document CHEMBL3244396, “Synthesis and antileukemic activity of 5-substituted 2,3-dihydro-6,7-bis(hydroxymethyl)-1H-pyrrolizine diesters” (J Med Chem, 1977).
# What was measured:
# Mus musculus [1] = test: Toxicity in female BDF1 mouse allografted with mouse L1210 cells assessed as animal survival at 100 mg/kg, ip administered daily for 9 days as Klucel suspension starting 24 hrs after tumor inoculation measured on fifth day; type: organism-based; parameters: dose 100 mg/kg, route intraperitoneal; conditions: in vivo
# Outline: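 Female BDF1 mice bearing ip ascitic L1210 inoculum got nine daily ip doses in a Klucel suspension, starting 24 h after tumor inoculation. Toxicity was scored as toxicity-day survivors out of the group, recorded on the fifth day. Animal weight difference (T − C) was also tabulated.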
# P388 [2] = test: Antitumor activity against mouse P388 cells allografted in female CDF1 mouse assessed as disease cures by measuring 30-days host survival at 200 mg/kg, ip administered daily for 9 days as saline with Tween-80 solution starting 24 hrs after tumor inoculation relative to control; type: functional; conditions: route intraperitoneal
# Outline: (§1)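 P388 ascitic cell inoculum given ip to CDF1 mice of the sex in each line. Nine daily ip doses in saline with Tween-80 as vehicle, starting 24 h after inoculation. Median survival time expressed as %T/C (>125 significant); "cure" defined as 30-day survival.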
# L1210 [3] = test: Antileukemic activity against mouse L1210 cells allografted in female BDF1 mouse assessed as change in body weight at 100 mg/kg, ip administered daily for 9 days as Klucel suspension starting 24 hrs after tumor inoculation; type: functional; conditions: route intraperitoneal
# Outline: (§2)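 Ascitic fluid carrying L1210 cells was inoculated ip. Compound was given ip as a Klucel (hydroxypropylcellulose) suspension in nine daily doses, starting 24 h after inoculation. Body-weight difference (treated minus control) was recorded on day 5. Survival was scored as %T/C of mean survival time.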
# Mus musculus [4] = test: Toxicity in female CDF1 mouse allografted with mouse P388 cells assessed as animal survival at 400 mg/kg, ip administered daily for 9 days as saline with Tween-80 solution starting 24 hrs after tumor inoculation; type: organism-based; parameters: dose 400 mg/kg, route intraperitoneal; conditions: in vivo
# Outline: (§3)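 P-388 leukemia ascitic fluid implanted ip. Compound dosed ip in saline with Tween-80 vehicle, once daily for nine doses from 24 h after tumor inoculation. Acute toxicity scored as toxicity-day survivors per group. Survival was followed up to 30 days, with 30-day survival counted as "cure". Follows NCI screening protocols.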
# P388 [5] = test: Antitumor activity against mouse P388 cells allografted in female CDF1 mouse assessed as change in body weight at 100 mg/kg, ip administered daily for 9 days as saline with Tween-80 solution starting 24 hrs after tumor inoculation; type: functional; conditions: route intraperitoneal
# Outline: (§4)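 Ascitic fluid carrying P388 cells was inoculated ip. Compound was given ip in nine daily doses, starting 24 h after inoculation, in Klucel (hydroxypropylcellulose) suspension or in saline with Tween-80. Body-weight difference (treated minus control) was recorded on day 5. Survival was scored as %T/C of median survival time, and 30-day survival counted as cure.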
# P388 [6] = test: Antitumor activity against mouse P388 cells allografted in female CDF1 mouse assessed as disease cures by measuring 30-days host survival at 100 mg/kg, ip administered daily for 9 days as saline with Tween-80 solution starting 24 hrs after tumor inoculation relative to control; type: functional; conditions: route intraperitoneal; outline: as §1
# L1210 [7] = test: Antileukemic activity against mouse L1210 cells allografted in female BDF1 mouse assessed as change in body weight at 200 mg/kg, ip administered daily for 9 days as Klucel suspension starting 24 hrs after tumor inoculation; type: functional; conditions: route intraperitoneal; outline: as §2
# Mus musculus [8] = test: Toxicity in female BDF1 mouse allografted with mouse L1210 cells assessed as animal survival at 200 mg/kg, ip administered daily for 9 days as Klucel suspension starting 24 hrs after tumor inoculation measured on fifth day; type: organism-based; parameters: dose 200 mg/kg, route intraperitoneal; conditions: in vivo
# Outline: (§5)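 L1210 leukemia passaged as ascitic fluid and inoculated ip. Test agent given ip as a Klucel (hydroxypropylcellulose) suspension, nine daily doses starting 24 h after tumor inoculation. Acute toxicity read as toxicity-day survivors per group (out of 6), recorded on day 5. Animal weight difference T − C was also recorded. Follows NCI screening protocols.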
# L1210 [9] = test: Antileukemic activity against mouse L1210 cells allografted in female BDF1 mouse assessed as host mean survival time at 100 mg/kg, ip administered daily for 9 days as Klucel suspension starting 24 hrs after tumor inoculation relative to control; type: functional; conditions: route intraperitoneal
# Outline: (§6)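 L1210 leukemia given as an ascitic fluid cell inoculum, ip, to mice of the strain and sex in each line. Test material was given ip for nine daily doses starting 24 h after inoculation, in a Klucel (hydroxypropylcellulose) suspension. Read-out is mean survival time as %T/C versus controls, with >125 taken as significant.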
# Mus musculus [10] = test: Toxicity in female BDF1 mouse allografted with mouse L1210 cells assessed as animal survival at 50 mg/kg, ip administered daily for 9 days as Klucel suspension starting 24 hrs after tumor inoculation measured on fifth day; type: organism-based; parameters: dose 50 mg/kg, route intraperitoneal; conditions: in vivo; outline: as §5
# P388 [11] = test: Antitumor activity against mouse P388 cells allografted in female CDF1 mouse assessed as disease cures by measuring 30-days host survival at 400 mg/kg, ip administered daily for 9 days as saline with Tween-80 solution starting 24 hrs after tumor inoculation relative to control; type: functional; conditions: route intraperitoneal; outline: as §1
# P388 [12] = test: Antitumor activity against mouse P388 cells allografted in female CDF1 mouse assessed as change in body weight at 200 mg/kg, ip administered daily for 9 days as saline with Tween-80 solution starting 24 hrs after tumor inoculation; type: functional; conditions: route intraperitoneal; outline: as §4
# L1210 [13] = test: Antileukemic activity against mouse L1210 cells allografted in female BDF1 mouse assessed as host mean survival time at 200 mg/kg, ip administered daily for 9 days as Klucel suspension starting 24 hrs after tumor inoculation relative to control; type: functional; conditions: route intraperitoneal; outline: as §6
# P388 [14] = test: Antitumor activity against mouse P388 cells allografted in female CDF1 mouse assessed as change in body weight at 400 mg/kg, ip administered daily for 9 days as saline with Tween-80 solution starting 24 hrs after tumor inoculation; type: functional; conditions: route intraperitoneal; outline: as §4
# L1210 [15] = test: Antileukemic activity against mouse L1210 cells allografted in female BDF1 mouse assessed as change in body weight at 50 mg/kg, ip administered daily for 9 days as Klucel suspension starting 24 hrs after tumor inoculation; type: functional; conditions: route intraperitoneal; outline: as §2
# L1210 [16] = test: Antileukemic activity against mouse L1210 cells allografted in female BDF1 mouse assessed as host mean survival time at 50 mg/kg, ip administered daily for 9 days as Klucel suspension starting 24 hrs after tumor inoculation relative to control; type: functional; conditions: route intraperitoneal; outline: as §6
# Mus musculus [17] = test: Toxicity in female CDF1 mouse allografted with mouse P388 cells assessed as animal survival at 100 mg/kg, ip administered daily for 9 days as saline with Tween-80 solution starting 24 hrs after tumor inoculation; type: organism-based; parameters: dose 100 mg/kg, route intraperitoneal; conditions: in vivo; outline: as §3
# Mus musculus [18] = test: Toxicity in female CDF1 mouse allografted with mouse P388 cells assessed as animal survival at 200 mg/kg, ip administered daily for 9 days as saline with Tween-80 solution starting 24 hrs after tumor inoculation; type: organism-based; parameters: dose 200 mg/kg, route intraperitoneal; conditions: in vivo; outline: as §3
compound,measurement,setting,value
COC(=O)c1c(C(=O)OC)c(-c2ccc(Cl)c(Cl)c2)n2c1CCC2,Activity,Mus musculus [1],Non-toxic
same,T/C,P388 [2],89%
same,Activity,L1210 [3],3.4 g
same,Activity,Mus musculus [4],Non-toxic
same,Activity,P388 [5],0.2 g
same,T/C,P388 [6],87%
same,Activity,L1210 [7],1.1 g
same,Activity,Mus musculus [8],Non-toxic
same,T/C,L1210 [9],88%
same,Activity,Mus musculus [10],Non-toxic
same,T/C,P388 [11],88%
same,Activity,P388 [12],0.2 g
same,T/C,L1210 [13],98%
same,Activity,P388 [14],-0.2 g
same,Activity,L1210 [15],2.8 g
same,T/C,L1210 [16],91%
same,Activity,Mus musculus [17],Non-toxic
same,Activity,Mus musculus [18],Non-toxic
